The source of these data is ChEMBL document CHEMBL2331294, “Anti-inflammatory diterpenoids from Croton tonkinensis” (J Nat Prod, 2013).

A short description of test [1]: Antiinflammatory activity in FMLP/CB activated human neutrophils assessed as inhibition of superoxide generation by ferricytochrome c reduction based spectrophotometry. It is filed as functional, cell-based, Neutrophil. In a few lines:
(§1)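 Human donor neutrophils (6 × 10^5 cells/mL) with 0.5 mg/mL ferricytochrome c and 1 mM Ca2+, equilibrated 37 °C 2 min, then drug or 0.1% DMSO vehicle 5 min. Activated with 100 nM FMLP after 1 μg/mL cytochalasin B preincubation, 3 min. A550 followed continuously with stirring. Superoxide from SOD (100 U/mL)-inhibitable difference, ε = 21.1/mM/10 mm; n = 3−4.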

A short description of test [2]: Antiinflammatory activity in FMLP/CB activated human neutrophils assessed as inhibition of elastase release. In kind it is functional, cell-based, Neutrophil. In a few lines:
(§2)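 Neutrophils from healthy donor blood (dextran sedimentation, Ficoll 1.077 g/mL, hypotonic lysis), held in Ca2+-free HBSS pH 7.4 at 4 °C. Cells (6 × 10^5/mL) with MeO-Suc-Ala-Ala-Pro-Val-p-nitroanilide 100 μM, equilibrated 37 °C 2 min, drug or 0.1% DMSO 5 min, then 100 nM FMLP plus 0.5 μg/mL cytochalasin B. A405 monitored continuously; expressed relative to drug-free activated control; n = 3−4.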

Test [3] can be described thus: Antiinflammatory activity in FMLP/CB activated human neutrophils assessed as inhibition of elastase release at 10 uM. In kind it is functional. Particulars: Neutrophil. In a few lines: as §2
The nature of test [4]: Antiinflammatory activity in FMLP/CB activated human neutrophils assessed as inhibition of superoxide generation at 10 uM by ferricytochrome c reduction based spectrophotometry. It is filed as functional. The following applies: Neutrophil. In a few lines:
as §1

Where [5] appears, read: Homo sapiens, Neutrophil, read-out: IC50.

Broadly, the IC50 is the midpoint of a concentration-inhibition curve. As for `C=C1C(=O)[C@@]23[C@H](O)C[C@@H]4C(C)(C)CCC[C@@]4(C)[C@@H]2CC[C@H]1[C@H]3OC(C)=O`, the half-inhibitory concentration (IC50) in test [1] (setting [5]) was 1120 nM; in test [2] (setting [5]) it was 2360 nM. As a reminder, the inhibition is the drop in the measured response relative to a control, in per cent. On to `C=C1C(=O)[C@]23C[C@@H]1CC[C@H]2[C@]1(C)CCC[C@](C)(CO)[C@H]1C[C@@H]3O`, for which, in test [3], the inhibition at 10 µM stood at 45.8%. The concentration for half-maximal inhibition (IC50) in test [1] (setting [5]) amounted to 3950 nM. On to `C=C1C(=O)[C@@]23CC[C@H]4[C@@](C)(CCC[C@]4(C)C(=O)O)[C@@H]2CC[C@H]1C3`, for which the 50% inhibitory concentration (IC50) in test [1] (setting [5]) came out at 3270 nM; in test [2] (setting [5]), 5560 nM. On the same counts, the results for `C=C1C(=O)[C@]23C[C@@H]1CC[C@H]2[C@]1(C)CCCC(C)(C)[C@H]1C[C@@H]3O` are 1740 nM and 2230 nM. With `C=C1C(=O)[C@@]23CC[C@@H]4C(C)(C)CCC[C@@]4(C)[C@@H]2CC[C@H]1[C@H]3O`, the figures for the inhibition at 10 µM in test [3] and in test [4] were 3.64% and 33.6%, respectively. Turning to `C=C1C[C@@]23CC[C@H]4[C@@](C)(CCC[C@]4(C)C(=O)O)[C@@H]2[C@H](OC(C)=O)C[C@H]1C3`, the IC50 in test [1] (setting [5]) stood at 4120 nM; in test [2] (setting [5]), 2580 nM. Take `C=C1C[C@]23C[C@@H]1CC[C@H]2[C@]1(C)CCC[C@](C)(COC(C)=O)[C@H]1C[C@H]3O`: the IC50 result in test [1] (neutrophil) and in test [2] (neutrophil) was “ND(Insoluble)” each time. With `C=C1C(=O)[C@]23C[C@@H]1C[C@@H](OC(C)=O)[C@H]2[C@]1(C)CCC[C@](C)(COC(C)=O)[C@H]1C[C@@H]3O`, the IC50 in test [1] (setting [5]) came to 1330 nM; in test [2] (setting [5]), 1650 nM. Turning to `C=C1C(=O)[C@@]23CC[C@@H]4[C@@](C)(COC(C)=O)CCC[C@@]4(C)[C@@H]2CC[C@@H]1C3`, the values for the IC50 in test [1] (setting [5]) and in test [2] (setting [5]) were 130 nM and 240 nM, respectively. Consider `C=C1C(=O)[C@@]23[C@H](O)C[C@@H]4C(C)(C)CC[C@@H](OC(C)=O)[C@@]4(C)[C@@H]2CC[C@@H]1[C@H]3O`, for which the IC50 is 1940 nM in test [1] (setting [5]) and 2480 nM in test [2] (setting [5]).

With `C=C1C(=O)[C@@]23CC[C@@H]4[C@@](C)(CO)CCC[C@@]4(C)[C@@H]2CC[C@@H]1C3`, the results for the inhibition at 10 µM in test [3] and in test [4] were 18% and 29.9%, respectively. On to `C=C1C(=O)[C@]23C[C@H]1CC[C@H]2[C@]1(C)CCC[C@](C)(COC(C)=O)[C@H]1C[C@H]3O`, for which the IC50 is 1550 nM in test [1] (setting [5]) and 2640 nM in test [2] (setting [5]).

As for `C=C1C(=O)[C@@]23[C@H](O)C[C@@H]4C(C)(C)CCC[C@@]4(C)[C@@H]2CC[C@@H]1[C@H]3O`, the 50% inhibitory concentration (IC50) in test [1] (setting [5]) was determined as 1960 nM; in test [2] (setting [5]) it was 3220 nM. With `CC(=O)OC[C@@]1(C)CCC[C@]2(C)[C@@H]1C[C@H](O)[C@@]13C[C@@H](CC[C@@H]21)[C@H](C)C3=O`, the inhibition at 10 µM is -0.19% in test [3] and 40.4% in test [4]. Consider `C=C1C(=O)[C@@]23[C@H](O)C[C@@H]4[C@@](C)(COC(C)=O)CCC[C@@]4(C)[C@@H]2CC[C@@H]1[C@H]3O`, for which the inhibition at 10 µM was 20.1% in test [3] and 19% in test [4].

For `C=C1C(=O)[C@@]23[C@@H]4CC5=C(C(=O)CC5(C)C)[C@@](C)(O4)[C@@H]2CC[C@@H]1[C@H]3O` [CROTONKINENSIN A], the IC50 in test [1] (setting [5]) was found to be 2060 nM; in test [2] (setting [5]), 1630 nM. Regarding `C=C1C[C@]23C(=O)C[C@H]4C(C)(C)CCC[C@]4(C)[C@H]2CC[C@H]1[C@@H]3O` [CROTONKININ A], the results for the inhibition at 10 µM in test [3] and in test [4] were -9.32% and 1.65%, respectively. For the compound `CC(=O)O[C@@H]1C[C@@H]2C[C@@]3(C=C2C=O)CC[C@H]2[C@](C)(CO)CCC[C@]2(C)[C@@H]13` [CROTONKININ B], the figures for the half-inhibitory concentration (IC50) in test [1] (setting [5]) and in test [2] (setting [5]) were 3200 nM and 4380 nM, respectively.

With `CC(=O)O[C@H]1C[C@@H]2C[C@]3(C=C2C=O)CC[C@H]2[C@@](C)(CCC[C@]2(C)C(=O)O)[C@H]13` [CROTONKININ C], the inhibition at 10 µM in test [3] worked out at 41.8%. For the same compound, the concentration for half-maximal inhibition (IC50) in test [1] (setting [5]) worked out at 4960 nM.

As for `CC(=O)OC[C@@]1(C)CCC[C@]2(C)[C@@H]1CC[C@]13C=C(C(=O)O)[C@H](C[C@H](OC(C)=O)[C@H]12)C3` [CROTONKININ D], the inhibition at 10 µM in test [3] is 20.3%. For the same compound, the IC50 in test [1] (setting [5]) worked out at 2930 nM. On to `C=C1C(=O)[C@@]23CC[C@@H]4[C@@](C)(COC(C)=O)CCC[C@@]4(C)[C@@H]2[C@@H](OC(C)=O)C[C@@H]1C3` [CROTONKININ E], for which the IC50 in test [1] (setting [5]) turned out to be 3110 nM; in test [2] (setting [5]), 4660 nM.

Regarding `C=C1C(=O)[C@]23C[C@H]1CC[C@H]2[C@]1(C)CCC[C@](C)(COC(C)=O)[C@H]1C[C@H]3OC(C)=O` [CROTONKININ F], the half-maximal inhibitory concentration (IC50) in test [1] (setting [5]) was 2880 nM; in test [2] (setting [5]), 4440 nM. For the compound `COCC1C(=O)[C@]23C[C@H]1CC[C@H]2[C@]1(C)CCC[C@](C)(COC(C)=O)[C@H]1C[C@H]3O` (stereo partly specified) [CROTONKININ G], the inhibition at 10 µM in test [3] is 11.1%. For the same compound, the IC50 in test [1] (setting [5]) came to 4290 nM.

As to `CC(=O)OC[C@@]1(C)CCC[C@]2(C)[C@@H]1CC[C@@]13C[C@@H](C[C@H](O)[C@H]12)C(C)(O)C3` (stereo partly specified) [CROTONKININ H], the inhibition at 10 µM was 23.3% in test [3] and -10.9% in test [4]. On to `CC(=O)OC[C@@]1(C)CCC[C@]2(C)[C@@H]1CC[C@]13CC(=O)[C@H](C[C@H](OC(C)=O)[C@H]12)C3` [CROTONKININ J], for which the inhibition at 10 µM in test [3] came out at 48.8%. Moreover, the half-maximal inhibitory concentration (IC50) in test [1] (setting [5]) was found to be 4760 nM. Consider `c1ccc2c(c1)[I+]c1ccccc1-2` [DIPHENYLENEIODONIUM], for which, in test [1] (setting [5]), the 50% inhibitory concentration (IC50) stood at 930 nM.
